Mdm2 ligase inh = MDM2-luciferase reporter signal enhancers, primary screen, MDM2 E3 ligase inhibitor project, cell-based, luminescence, 1536-well. E3 ubiquitin-protein ligase Mdm2 (Homo sapiens), Q00987. actives 0.11% (n = 210,000). cell-based MDM2 ubiquitination luciferase reporter, 2 h; 0 = plate control, 100 = twice control, blank-subtracted. AID 1230, 2008. signal enhancement, % at 5 µM;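 active = signal enhancement of 30% or more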;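 note: luminescence tracks abundance of the self-degrading MDM2-luciferase fusion protein; higher signal means inhibition of MDM2 E3 ligase activity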
Target sequence (Q00987 whole entry, looked up, the tested form may be a part): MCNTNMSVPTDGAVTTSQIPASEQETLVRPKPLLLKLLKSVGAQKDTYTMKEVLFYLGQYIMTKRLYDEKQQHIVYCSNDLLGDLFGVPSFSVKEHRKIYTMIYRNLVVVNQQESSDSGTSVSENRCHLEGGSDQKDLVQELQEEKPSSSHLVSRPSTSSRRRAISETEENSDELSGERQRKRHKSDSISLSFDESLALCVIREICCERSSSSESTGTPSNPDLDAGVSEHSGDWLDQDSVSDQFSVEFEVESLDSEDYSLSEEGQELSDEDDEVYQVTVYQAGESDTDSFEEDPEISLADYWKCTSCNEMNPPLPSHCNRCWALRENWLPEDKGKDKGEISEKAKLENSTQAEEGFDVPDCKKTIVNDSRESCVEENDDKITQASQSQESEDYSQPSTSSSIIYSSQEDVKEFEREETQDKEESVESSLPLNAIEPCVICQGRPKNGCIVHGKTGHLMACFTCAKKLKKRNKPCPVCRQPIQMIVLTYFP
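Timing – 2 h compound exposure at 37 °C · Assay system – mammalian cells stably expressing self-ubiquitinating, self-degrading MDM2 E3–luciferase fusion · Amount – 2000 cells seeded into each well · Measure – % luminescence enhancement versus blank-corrected plate control mean · Measured by – SteadyLite luminescence, 15 min reagent step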
HSV replic up = enhancers of HSV replication in host cells, fold increase, host cell viability; AID 1956, 2009; HSV replication augmentation in cells; actives 0.005% (n = 220,000); maximum fold increase; in the data active = maximum fold increase above about 1.5; tested in PC3 cells
HSF1 inh = HSF1 inhibitors in luciferase reporter cells, primary screen, cell-based, NIH3T3, luminescence; NIH3T3-HGL HSE-luciferase, MG132-induced, luminescence 8 h; stronger effect = lower value; activity change, negative = inhibition, % at 7.5 µM (by protocol); actives 0.77% (n = 300,000); AID 2098, 2009;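 active = more than half of replicate wells show activity change below -50%, luminescence cut by over half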;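 note: luciferase reports HSF-1 transcriptional activity via heat shock element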
Rad51 HR inh = human RAD51 strand exchange inhibitors, primary screen, biochemical, fluorescence. DNA repair protein RAD51 homolog 1 (Homo sapiens), Q06609. hRad51 DNA strand exchange, fluorescence dequenching. inhibition, % at 10 µM. actives 0.085% (n = 200,000);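 active = inhibition above 40% at the single screening dose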
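Material: Human Rad51 nucleoprotein filaments preassembled on unlabelled ssDNA | Also added: Labelled 47-mer dsDNA for strand exchange | Dosing: Single dose, 10 µM final compound | Schedule: 30-min compound preincubation and 15-min exchange, both room temperature | Technique: Fluorescence dequenching at 485/520 nm | Measure: Percent inhibition relative to plate controls and blanks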
Hsp70 activator = Hsp70 transcriptional activators, primary screen, cell-based, HeLa, Hsp70 promoter luciferase, luminescence, 10 µM. HeLa Hsp70 promoter luciferase reporter; scaled: vehicle 0, proteasome-inhibitor control 100%. activation, % at 10 µM. actives 0.04% (n = 200,000);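 active = activation above the mean across all tested compounds plus 3 SD, cutoff set per campaign, cut at about 5.5% in these data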
HSF-1 act = HSF-1 activators, primary screen, NIH3T3-HGL cells, MG132 stress, luminescence, single point. activation, % at 9 µM. actives 1.7% (n = 300,000). AID 504408, 2011. NIH3T3-HGL HSF-1 luciferase reporter, 8 h; 100% = twice DMSO control signal;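 active = mean replicate activation of at least 50% with a set share of replicates each reaching 50%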
Hits are given with their value; i = inactive; ? = inconclusive; nt = no result shown. Hits are enriched below; roughly 2.6% of the tested compounds scored in any of these assays.

SMILES	Mdm2 ligase inh	HSV replic up	HSF1 inh	Rad51 HR inh	Hsp70 activator	HSF-1 act
O=C(C[n+]1cccc(NC(=O)c2ccccc2)c1)c1cccc([N+](=O)[O-])c1	i	i	i	i	i	i
Cc1ccc2[nH]c3c(c2c1)CC/C(=C/c1ccccc1)C3=O	nt	i	i	i	i	61.9
C=CCc1cccc(CNc2nc3ccccc3n2C)c1O	nt	nt	i	nt	nt	i
C=C1CCC[C@]2(C)C[C@H]3OC(=O)C(CNCCN(C)C)[C@H]3CC12 (stereo partly drawn)	nt	nt	i	nt	nt	i
COCCNC(=S)NNC(=O)c1cc(C2CC2)nc2ccccc12	nt	nt	i	nt	nt	i
C=CCn1cc(C(=O)OCC)c(=O)c2cc(F)c(F)cc21	i	i	i	i	nt	i
Cc1ccc(-c2nc3cnccn3c2Nc2c(C)cccc2C)o1	i	i	-81.9	i	i	i
Oc1ccc2ccccc2c1C=Nc1ccc(Cl)cn1	i	i	i	i	i	i
CCOc1ccc(-n2nnnc2-c2nc3ccccc3s2)cc1	i	i	-57.5	i	i	i
CSCC[C@H](NC(=O)[C@@H]1Cc2ccccc2CN1)C(=O)Nc1ccc2c(c1)OCCO2	nt	nt	-52	nt	nt	i
Cc1cc(C)c(NS(=O)(=O)c2cccc3cccnc23)c(C)c1	i	i	i	nt	i	i
Cc1nonc1C1CCCN1C(=O)c1cc(COc2ccc(F)cc2Cl)on1 (stereo not drawn)	i	i	i	i	i	i
CCc1ccccc1NC(=O)CSc1nc2n[nH]c(C)c2c(=N)n1-c1ccc(OC)cc1	i	i	nt	i	i	nt
COc1ccc(/C=N/N=C/c2ccc(OC)c(OC)c2)cc1OC	i	i	i	i	i	i
CCc1c(C)c(C#N)c2nc3ccccc3n2c1Cl	43.9	i	i	i	i	435.4
Cc1ccc2c(c1)sc1nc(=O)ccn12	nt	nt	i	nt	nt	i
Cc1nn(-c2cccc(C(F)(F)F)c2)c(Cl)c1/C=N/Nc1cccc(C(=O)O)c1	i	i	-73	i	i	i
Cc1cccc(N2C(=O)CS/C2=N\NC(=O)c2ccc(Br)cc2)c1C	i	i	-72	i	i	i
O=C(CNC(=O)[C@@H]1Cc2ccccc2CN1)Nc1ccc2c(c1)OCCO2	nt	nt	-52	nt	nt	i
Cc1cccc2c1cnn2C(=O)Nc1ccc(Br)cc1F	nt	nt	i	nt	nt	i
O=C(/C=C/c1c(F)cccc1Cl)Nc1nc2ccccc2[nH]1	i	i	i	i	i	63
CC(C)NC(=O)c1ccc2c(=O)n(C3CCCC3)c(=S)[nH]c2c1	i	i	i	i	i	i
COc1ccc(C(=O)CC(=O)C(=O)Nc2ccccc2)cc1	nt	nt	i	nt	nt	i
Clc1ccc(-n2c(SC/C=C/c3ccccc3)nnc2-c2cccnc2)cc1	i	i	i	i	i	69.1
Cc1cccc(N2C(=O)CC(NNc3nc4ccccc4s3)C2=O)c1 (stereo not drawn)	i	i	i	i	i	109
CCOC(=O)C1CCN(CCC(=O)Nc2ccc(F)cc2)CC1	i	i	i	nt	i	i
Cc1cc(C)cc(NC(=O)c2ccc(CSc3nnc(C)s3)cc2)c1	i	i	i	i	i	69
Cc1ccc(-n2cc(CN(C)CCc3cn[nH]c3)c(-c3cccc(C)c3)n2)cc1	i	i	i	i	i	i
CN(C(=O)CN(C)S(=O)(=O)c1ccc(F)cc1)c1c(N)n(Cc2ccccc2)c(=O)[nH]c1=O	nt	nt	i	nt	nt	i
N/C(=N\OC(=O)/C=C/c1ccccc1)c1cccnc1	i	i	i	i	i	?

Screens from PubChem BioAssay.
